Reference: ChEMBL document CHEMBL1121438, “Synthesis and antitumor activity of analogues of the antitumor antibiotic chartreusin” (J Med Chem, 1980)

Legend:
L1210 [1] = test: Evaluated for growth inhibition against cultured L1210 cells after 48 hour drug exposure in trial 2 at a dose of 1.44*10e-9; format: functional, Mus musculus
L1210 [2] = test: Evaluated for growth inhibition against cultured L1210 cells after 48 hour drug exposure in trial 2 at a dose of 1.44*10e-8; format: functional, Mus musculus
[3] = Partition coefficient (logP); format: physicochemical; conditions: octanol/water
L1210 [4] = test: Evaluated for growth inhibition against cultured L1210 cells after 48 hour drug exposure in trial 1 at a dose of 1.44*10e-9; format: functional, Mus musculus
L1210 [5] = test: Evaluated for growth inhibition against cultured L1210 cells after 48 hour drug exposure in trial 1 at a dose of 1.44*10e-8; format: functional, Mus musculus
L1210 [6] = test: Evaluated for growth inhibition against cultured L1210 cells after 48 hour drug exposure in trial 1 at a dose of 1.45*10e-9; format: functional, Mus musculus
Mus musculus [7] = test: Evaluated % increase in life span in vivo against P388 Murine leukemia cells in trial 1 at a dose of 50 mg/kg; format: functional
How it was run: (§1)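 Male CDF1 mice (17-22 g) inoculated ip with 10^6 P388 cells on day 0. Six animals per dose level. Activity is the median increase in life span over untreated controls (% ILS); body weight change of test vs control measured on days 1 and 5.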

Mus musculus [8] = test: Evaluated % increase in life span in vivo against P388 Murine leukemia cells in trial 1 at a dose of 100 mg/kg; format: functional; how it was run: as §1
Mus musculus [9] = test: Evaluated % increase in life span in vivo against P388 Murine leukemia cells in trial 2 at a dose of 12.5 mg/kg; format: functional; how it was run: as §1
Mus musculus [10] = test: Evaluated % increase in life span in vivo against P388 Murine leukemia cells in trial 1 at a dose of 200 mg/kg; format: functional; how it was run: as §1
L1210 [11] = test: Evaluated for growth inhibition against cultured L1210 cells after 48 hour drug exposure in trial 1 at a dose of 1.45*10e-8; format: functional, Mus musculus
L1210 [12] = test: Evaluated for growth inhibition against cultured L1210 cells after 48 hour drug exposure in trial 2 at a dose of 1.45*10e-8; format: functional, Mus musculus
Mus musculus [13] = test: Evaluated % increase in life span in vivo against P388 Murine leukemia cells in trial 1 at a dose of 25 mg/kg; format: functional; how it was run: as §1
Mus musculus [14] = test: Evaluated % increase in life span in vivo against P388 Murine leukemia cells in trial 2 at a dose of 100 mg/kg; format: functional; how it was run: as §1
Mus musculus [15] = test: Evaluated % increase in life span in vivo against P388 Murine leukemia cells in trial 2 at a dose of 200 mg/kg; format: functional; how it was run: as §1
Mus musculus [16] = test: Evaluated % increase in life span in vivo against P388 Murine leukemia cells in trial 1 at a dose of 12.5 mg/kg; format: functional; how it was run: as §1
L1210 [17] = test: Evaluated for growth inhibition against cultured L1210 cells after 48 hour drug exposure in trial 2 at a dose of 1.45*10e-9; format: functional, Mus musculus
Mus musculus [18] = test: Evaluated % increase in life span in vivo against P388 Murine leukemia cells in trial 2 at a dose of 25 mg/kg; format: functional; how it was run: as §1
Mus musculus [19] = test: Evaluated % increase in life span in vivo against P388 Murine leukemia cells in trial 2 at a dose of 50 mg/kg; format: functional; how it was run: as §1
[20] = Partition coefficient determined using pi values; format: physicochemical; conditions: octanol/water
How it was run: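 Calculated log P: the aglycon value was summed with the π value of the glycosyl substituent, using literature −2.84 for O-β-glucosyl and −3.24 for maltosyl.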

[21] = Partition coefficient (logP) (HPLC); format: physicochemical; conditions: octanol/water
How it was run: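 Relative log P by the reversed-phase LC method of McCall: octadecylsilyl column eluted with acetonitrile–water (1:1). The system was calibrated with a reference compound of known octanol/water log P, and log P values were derived from elution times.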

L1210 [22] = test: Evaluated for growth inhibition against cultured L1210 cells after 48 hour drug exposure in trial 2 at a dose of 1.65*10e-9; format: functional, Mus musculus
L1210 [23] = test: Evaluated for growth inhibition against cultured L1210 cells after 48 hour drug exposure in trial 1 at a dose of 1.65*10e-9; format: functional, Mus musculus
L1210 [24] = test: Evaluated for growth inhibition against cultured L1210 cells after 48 hour drug exposure in trial 2 at a dose of 1.65*10e-8; format: functional, Mus musculus
L1210 [25] = test: Evaluated for growth inhibition against cultured L1210 cells after 48 hour drug exposure in trial 1 at a dose of 1.65*10e-8; format: functional, Mus musculus

**Q.** What does the source list for `Cc1ccc2oc(=O)c3c(O)c4cccc(O[C@H]5O[C@H](C)[C@H](O)[C@H](O)[C@H]5O)c4c4oc(=O)c1c2c34`?
**A.** Inhibition (L1210 [1]): 65%; Inhibition (L1210 [2]): 100%; logP [3]: 2.07; Inhibition (L1210 [4]): 71%; Inhibition (L1210 [5]): 100%

**Q.** Which Inhibition (L1210 [6]) does the source give for `CO[C@H]1[C@@H](O)[C@@H](C)O[C@H](O[C@H]2[C@@H](Oc3cccc4c(O)c5c(=O)oc6ccc(C)c7c(=O)oc(c34)c5c67)O[C@H](C)[C@H](O)[C@@H]2O)[C@@H]1O` here?
**A.** 21%

**Q.** And the ILS at 50 mg/kg (Mus musculus [7])?
**A.** 60%

**Q.** And the ILS at 100 mg/kg (Mus musculus [8])?
**A.** 93%

**Q.** What about the ILS at 12.5 mg/kg (Mus musculus [9]) of the same compound?
**A.** 17%

**Q.** What about the logP [3] of the same compound?
**A.** 1.8

**Q.** What about the ILS at 200 mg/kg (Mus musculus [10]) of the same compound?
**A.** 43%

**Q.** And the Inhibition (L1210 [11])?
**A.** 100%

**Q.** And the Inhibition (L1210 [12])?
**A.** 100%

**Q.** What about the ILS at 25 mg/kg (Mus musculus [13]) of the same compound?
**A.** 47%

**Q.** What about the ILS at 100 mg/kg (Mus musculus [14]) of the same compound?
**A.** 45%

**Q.** And the ILS at 200 mg/kg (Mus musculus [15])?
**A.** 58%

**Q.** And the ILS at 12.5 mg/kg (Mus musculus [16])?
**A.** 46%

**Q.** What about the Inhibition (L1210 [17]) of the same compound?
**A.** 32%

**Q.** And the ILS at 25 mg/kg (Mus musculus [18])?
**A.** 56%

**Q.** And the ILS at 50 mg/kg (Mus musculus [19])?
**A.** 54%

**Q.** What does the source list for `Cc1ccc2oc(=O)c3c(O)c4cccc(O[C@H]5O[C@H](CO)[C@@H](O)[C@H](O)[C@H]5O)c4c4oc(=O)c1c2c34`?
**A.** Inhibition (L1210 [6]): 59%; logP [20]: 1.35; Inhibition (L1210 [11]): 100%; Inhibition (L1210 [12]): 97%; Inhibition (L1210 [17]): 47%; logP [21]: 1.82

**Q.** With `Cc1ccc2oc(=O)c3c(O)c4cccc(O)c4c4oc(=O)c1c2c34` as the compound, how does the logP [3] read?
**A.** 4.19

**Q.** What about the Inhibition (L1210 [22]) of the same compound?
**A.** 7%

**Q.** And the Inhibition (L1210 [23])?
**A.** 0%

**Q.** What about the Inhibition (L1210 [24]) of the same compound?
**A.** 58%

**Q.** What about the Inhibition (L1210 [25]) of the same compound?
**A.** 57%
